Converted amounts (≈) assume the structure as drawn.
Tests used:
MCF7 [1] = test: Effect on hydrogen peroxide level in human MCF7 cells assessed per mg protein at 2 ug/ml by Wolf's method after 24 hrs (reference value: 12.50 +/- 1.54 nmol/mg of protein); type: functional
MCF7 [2] = test: Effect on hydrogen peroxide level in human MCF7 cells assessed per mg protein at 5 ug/ml by Wolf's method after 24 hrs (reference value: 12.50 +/- 1.54 nmol/mg of protein); type: functional
MCF7 [3] = test: Effect on hydrogen peroxide level in human MCF7 cells assessed per mg protein at 10 ug/ml by Wolf's method after 24 hrs (reference value: 12.50 +/- 1.54 nmol/mg of protein); type: functional
MCF7 [4] = test: Effect on hydrogen peroxide level in human MCF7 cells assessed per mg protein at 20 ug/ml by Wolf's method after 24 hrs (reference value: 12.50 +/- 1.54 nmol/mg of protein); type: functional
MCF7 [5] = test: Decrease in CAT level in human MCF7 cells; type: functional, cell-based
MCF7 [6] = test: Decrease in glutathione peroxidase level in human MCF7 cells; type: functional, cell-based
MCF7 [7] = test: Decrease in glutathione level in human MCF7 cells; type: functional, cell-based
MCF7 [8] = test: Increase in hydrogen peroxide level in human MCF7 cells; type: functional, cell-based
MCF7 [9] = test: Increase in SOD level in human MCF7 cells; type: functional, cell-based
MCF7 [10] = test: Effect on DNA level in human MCF7 cells assessed per 10 '6 cells at 2 ug/ml after 24 hrs (reference value: 6.80 +/- 0.70 ug/10^6 cells); type: functional
Method in brief: (§1)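 After 24 h exposure of MCF-7 cells to compound at 2, 5, 10 or 20 µg/ml at 37 °C, nucleic acids were precipitated from cell homogenates. DNA was extracted and assayed by the Zhou et al. method, and RNA by a kit-derived procedure. Results given per 10⁶ cells as means ± S.E. of four experiments versus untreated control.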

MCF7 [11] = test: Effect on DNA level in human MCF7 cells assessed per 10 '6 cells at 5 ug/ml after 24 hrs (reference value: 6.80 +/- 0.70 ug/10^6 cells); type: functional; method in brief: as §1
MCF7 [12] = test: Effect on DNA level in human MCF7 cells assessed per 10 '6 cells at 10 ug/ml after 24 hrs (reference value: 6.80 +/- 0.70 ug/10^6 cells); type: functional; method in brief: as §1
MCF7 [13] = test: Effect on DNA level in human MCF7 cells assessed per 10 '6 cells at 20 ug/ml after 24 hrs (reference value: 6.80 +/- 0.70 ug/10^6 cells); type: functional; method in brief: as §1
MCF7 [14] = test: Effect on RNA level in human MCF7 cells assessed per 10 '6 cells at 2 ug/ml after 24 hrs (reference value: 11.50 +/- 0.70 ug/10^6 cells); type: functional; method in brief: as §1
MCF7 [15] = test: Effect on RNA level in human MCF7 cells assessed per 10 '6 cells at 5 ug/ml after 24 hrs (reference value: 11.50 +/- 0.70 ug/10^6 cells); type: functional; method in brief: as §1
MCF7 [16] = test: Effect on RNA level in human MCF7 cells assessed per 10 '6 cells at 10 ug/ml after 24 hrs (reference value: 11.50 +/- 0.70 ug/10^6 cells); type: functional; method in brief: as §1
MCF7 [17] = test: Effect on RNA level in human MCF7 cells assessed per 10 '6 cells at 20 ug/ml after 24 hrs (reference value: 11.50 +/- 0.70 ug/10^6 cells); type: functional; method in brief: as §1
MCF7 [18] = test: Decrease in DNA level in human MCF7 cells assessed per 10 '6 cells after 24 hrs relative to control; type: functional, cell-based; method in brief: as §1
MCF7 [19] = test: Decrease in RNA level in human MCF7 cells assessed per 10 '6 cells after 24 hrs relative to control; type: functional, cell-based; method in brief: as §1
MCF7 [20] = test: Antiproliferative activity against human MCF7 cells after 24 hrs by MTT assay; type: functional, cell-based; conditions: for IC50: MCF7, 24 h
Method in brief: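 MCF-7 cells (DMEM, 10% heat-inactivated FCS, penicillin/streptomycin, 37 °C, 5% CO2) plated at 0.65 × 10⁵ cells/well and given 24 h to attach. Exposed to compound or cisplatin at 2, 5, 10 or 20 µg/ml for 24 h at 37 °C. MTT added for 4 h, formazan dissolved in DMSO, absorbance read at 570 nm. Viability taken relative to untreated cells and IC50 derived.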

MCF7 [21] = test: Effect on SOD level in human MCF7 cells assessed per mg protein at 2 ug/ml after 24 hrs (reference value: 27.61+/- 3.72 U/mg of protein); type: functional
MCF7 [22] = test: Effect on SOD level in human MCF7 cells assessed per mg protein at 5 ug/ml after 24 hrs (reference value: 27.61+/- 3.72 U/mg of protein); type: functional
MCF7 [23] = test: Effect on SOD level in human MCF7 cells assessed per mg protein at 10 ug/ml after 24 hrs (reference value: 27.61+/- 3.72 U/mg of protein); type: functional
MCF7 [24] = test: Effect on SOD level in human MCF7 cells assessed per mg protein at 20 ug/ml after 24 hrs (reference value: 27.61+/- 3.72 U/mg of protein); type: functional
MCF7 [25] = test: Effect on CAT level in human MCF7 cells assessed per mg protein at 2 ug/ml after 24 hrs (reference value: 7.90+/- 0.67 U/mg of protein); type: functional
MCF7 [26] = test: Effect on CAT level in human MCF7 cells assessed per mg protein at 5 ug/ml after 24 hrs (reference value: 7.90+/- 0.67 U/mg of protein); type: functional
MCF7 [27] = test: Effect on CAT level in human MCF7 cells assessed per mg protein at 10 ug/ml after 24 hrs (reference value: 7.90+/- 0.67 U/mg of protein); type: functional
MCF7 [28] = test: Effect on CAT level in human MCF7 cells assessed per mg protein at 20 ug/ml after 24 hrs (reference value: 7.90+/- 0.67 U/mg of protein); type: functional
MCF7 [29] = test: Effect on glutathione peroxidase level in human MCF7 cells assessed per mg protein at 2 ug/ml after 24 hrs (reference value: 11.20 +/- 1.36 U/mg of protein); type: functional
MCF7 [30] = test: Effect on glutathione peroxidase level in human MCF7 cells assessed per mg protein at 5 ug/ml after 24 hrs (reference value: 11.20 +/- 1.36 U/mg of protein); type: functional
MCF7 [31] = test: Effect on glutathione peroxidase level in human MCF7 cells assessed per mg protein at 10 ug/ml after 24 hrs (reference value: 11.20 +/- 1.36 U/mg of protein); type: functional
MCF7 [32] = test: Effect on glutathione peroxidase level in human MCF7 cells assessed per mg protein at 20 ug/ml after 24 hrs (reference value: 11.20 +/- 1.36 U/mg of protein); type: functional
MCF7 [33] = test: Effect on glutathione level in human MCF7 cells assessed per mg protein at 2 ug/ml by Ellman method after 24 hrs (reference value: 39.82 +/- 4.20 nmol/mg of protein); type: functional
MCF7 [34] = test: Effect on glutathione level in human MCF7 cells assessed per mg protein at 5 ug/ml by Ellman method after 24 hrs (reference value: 39.82 +/- 4.20 nmol/mg of protein); type: functional
MCF7 [35] = test: Effect on glutathione level in human MCF7 cells assessed per mg protein at 10 ug/ml by Ellman method after 24 hrs (reference value: 39.82 +/- 4.20 nmol/mg of protein); type: functional
MCF7 [36] = test: Effect on glutathione level in human MCF7 cells assessed per mg protein at 20 ug/ml by Ellman method after 24 hrs (reference value: 39.82 +/- 4.20 nmol/mg of protein); type: functional

`CCSc1ncnc2c1cnn2-c1nc(C)nc2sc3c(c12)-c1ccccc1CC3` was tested, and the Activity (MCF7 [1]) was 35 nmol, the Activity (MCF7 [2]) was 55 nmol and the Activity (MCF7 [3]) was 60.5 nmol. The Activity (MCF7 [4]) was 80 nmol, the Activity (MCF7 [5]) was “Dose-dependent effect” and the Activity (MCF7 [6]) was “Dose-dependent effect”. The Activity (MCF7 [7]) was “Dose-dependent effect”, the Activity (MCF7 [8]) was “Dose-dependent effect” and the Activity (MCF7 [9]) was “Dose-dependent effect”. The Activity (MCF7 [10]) was 3.8 µg/10^6 cells, the Activity (MCF7 [11]) was 3.1 µg/10^6 cells and the Activity (MCF7 [12]) was 2.76 µg/10^6 cells. For the same compound, the Activity (MCF7 [13]) was 1.82 µg/10^6 cells, the Activity (MCF7 [14]) was 5.5 µg/10^6 cells and the Activity (MCF7 [15]) was 4.32 µg/10^6 cells. The Activity (MCF7 [16]) was 4 µg/10^6 cells, the Activity (MCF7 [17]) was 3.61 µg/10^6 cells and the Activity (MCF7 [18]) was “Dose-dependent effect”. For the same compound, the Activity (MCF7 [19]) was “Dose-dependent effect”, the Activity (MCF7 [20]) was “Dose-dependent effect” and the IC50 (MCF7 [20]) was 3 µg/mL (≈ 6.97 µM). It also gave an Activity (MCF7 [21]) of 125 U/mg protein, an Activity (MCF7 [22]) of 150 U/mg protein and an Activity (MCF7 [23]) of 360 U/mg protein. It also gave an Activity (MCF7 [24]) of 385 U/mg protein, an Activity (MCF7 [25]) of 3.6 U/mg protein and an Activity (MCF7 [26]) of 2.9 U/mg protein. The Activity (MCF7 [27]) was 1.76 U/mg protein, the Activity (MCF7 [28]) was 1.55 U/mg protein and the Activity (MCF7 [29]) was 5.6 U/mg protein. It also gave an Activity (MCF7 [30]) of 4.25 U/mg protein, an Activity (MCF7 [31]) of 3 U/mg protein and an Activity (MCF7 [32]) of 2.2 U/mg protein. For the same compound, the Activity (MCF7 [33]) was 20.11 nmol, the Activity (MCF7 [34]) was 19.16 nmol and the Activity (MCF7 [35]) was 17 nmol. It also gave an Activity (MCF7 [36]) of 14.8 nmol.
Compound `Cc1nc(-n2ncc3c(Cl)ncnc32)c2c3c(sc2n1)CCc1ccccc1-3` has an Activity (MCF7 [1]) of 28.23 nmol, an Activity (MCF7 [2]) of 25.45 nmol and an Activity (MCF7 [3]) of 37.85 nmol. The Activity (MCF7 [4]) was 52.33 nmol, the Activity (MCF7 [5]) was “Dose-dependent effect” and the Activity (MCF7 [6]) was “Dose-dependent effect”. The Activity (MCF7 [7]) was “Dose-dependent effect”, the Activity (MCF7 [8]) was “Dose-dependent effect” and the Activity (MCF7 [9]) was “Dose-dependent effect”. The Activity (MCF7 [10]) was 4.85 µg/10^6 cells, the Activity (MCF7 [11]) was 4.46 µg/10^6 cells and the Activity (MCF7 [12]) was 4 µg/10^6 cells. For the same compound, the Activity (MCF7 [13]) was 3.85 µg/10^6 cells, the Activity (MCF7 [14]) was 8.75 µg/10^6 cells and the Activity (MCF7 [15]) was 7.5 µg/10^6 cells. The Activity (MCF7 [16]) was 6.7 µg/10^6 cells, the Activity (MCF7 [17]) was 6.5 µg/10^6 cells and the Activity (MCF7 [18]) was “Dose-dependent effect”. The Activity (MCF7 [19]) was “Dose-dependent effect”, the Activity (MCF7 [20]) was “Dose-dependent effect” and the IC50 (MCF7 [20]) was 7 µg/mL (≈ 17.3 µM). The Activity (MCF7 [21]) was 80.2 U/mg protein, the Activity (MCF7 [22]) was 90.6 U/mg protein and the Activity (MCF7 [23]) was 160 U/mg protein. For the same compound, the Activity (MCF7 [24]) was 201 U/mg protein, the Activity (MCF7 [25]) was 5.8 U/mg protein and the Activity (MCF7 [26]) was 4.9 U/mg protein. It also gave an Activity (MCF7 [27]) of 4.2 U/mg protein, an Activity (MCF7 [28]) of 3.65 U/mg protein and an Activity (MCF7 [29]) of 8 U/mg protein. It also gave an Activity (MCF7 [30]) of 7.6 U/mg protein, an Activity (MCF7 [31]) of 7 U/mg protein and an Activity (MCF7 [32]) of 6.7 U/mg protein. For the same compound, the Activity (MCF7 [33]) was 35.8 nmol, the Activity (MCF7 [34]) was 29.5 nmol and the Activity (MCF7 [35]) was 27.2 nmol. It also gave an Activity (MCF7 [36]) of 25 nmol.
